The values that follow come from paper PMC2668213 (Journal of medicinal chemistry, 2008).

Series [1] deals with SERT. Kind of series: MicroPET baseline regional brain uptake in anesthetized cynomolgus monkeys. It is filed as in vivo, cynomolgus monkey.
In series [2] the test system is SERT. Put plainly: HRRT PET baseline study in awake rhesus monkey. It is filed as in vivo.
Series [3] can be described thus: Protein-bound tracer in plasma. The format is in vivo, cynomolgus monkey. Conditions: range over the time points of the study. In outline:
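Arterial plasma was sampled after injection of the fluorine-18 labelled test compound during a baseline microPET study in a cynomolgus monkey. Samples spanned 1 to 180 min post-injection. The percentage of tracer bound to plasma protein was determined at each time point. The same samples underwent radio-HPLC metabolite analysis.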

For the compound `O=C(OCC[18F])C1C2CCC(CC1c1cccc(/C=C\I)c1)N2` (stereo not drawn) [[^18F]1, 2β-Carbo(2-[^18F]fluoroethoxy)-3β-(3′-((Z)-2-iodoethenyl)phenyl)nortropane], in the series on SERT [1] (anesthetized), the “time of peak uptake, caudate” value turned out to be 55 min; the “time of peak uptake, cerebellum” value is on record as ~ 27 min; the “time of peak uptake, medulla” value worked out at 35 min; the “time of peak uptake, midbrain” value was 45 min. For the same compound, in the series with SERT [1] (anesthetized), the “time of peak uptake, pons” value was 45 min; the “time of peak uptake, putamen” value is given as 45 min; the “time of peak uptake, thalamus” value was determined as 45 min. For the same compound, in the series with SERT [1] (anesthetized cynomolgus monkey), the “time at which uptake ratios stabilize” value was ~ 175 minutes, the “time at which washout from the SERT-rich brain regions begins” value was ~ 65 minutes and the “time at which washout from the cerebellum begins” value was ~ 27 minutes. In addition, in the series on SERT [2] (awake rhesus), the “time of peak uptake, caudate” value came out at 45 min; the “time of peak uptake, cerebellum” value is 45 min; the “time of peak uptake, medulla” value came to 35 min; the “time of peak uptake, midbrain” value amounted to 45 min. In the series with SERT [2] (awake rhesus), the “time of peak uptake, pons” value came out at 85 min; the “time of peak uptake, putamen” value came out at 45 min; the “time of peak uptake, thalamus” value is reported as 45 min. In addition, the “time of peak uptake in thalamus, putamen, midbrain, and caudate” value with SERT [2] (awake rhesus monkey) was ~ 45 min. Also, the “percentage of protein-bound tracer in plasma” value in series [3] is given as 5.6 - 8.5%.

Take `O=C(OCC[18F])C1C2CCC(CC1c1cccc(/C=C\Br)c1)N2` (stereo not drawn) [[^18F]2, 2β-Carbo(2-[^18F]fluoroethoxy)-3β-(3′-((Z)-2-bromoethenyl)phenyl)nortropane]: the “time of peak uptake, cerebellum” value in the series on SERT [1] (anesthetized) is ~ 30 min. Further, the “time of peak uptake in the SERT-rich brain regions” value with SERT [1] (anesthetized cynomolgus monkey) was in the range of 55 to 65 min.

Turning to `O=C(OCCC[18F])C1C2CCC(CC1c1cccc(/C=C\Br)c1)N2` (stereo not drawn) [[^18F]4, 2β-Carbo(3-[^18F]fluoropropoxy)-3β-(3′-((Z)-2-bromoethenyl)phenyl)nortropane], the “time of peak uptake in the SERT-rich brain regions” value with SERT [1] (anesthetized cynomolgus monkey) fell in the range of 35 to 45 min.
